Data from ChEMBL document CHEMBL1955778, “Design and synthesis of novel 7-aminoquinazoline derivatives: antitumor and anticonvulsant activities” (Bioorg Med Chem Lett, 2012).

Tests used:
Assay type in all cases: functional
Conditions in all cases: read-out: GI
SNB-75 = experiment: Growth inhibition of human SNB75 cells at 10 uM relative to control
Outline: (§1)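 Single-dose screen across the 60-cell-line human tumor panel at 10 μM. Growth inhibition is reported as a percentage, taken as 100 minus the % growth relative to untreated control.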

SNB-19 = experiment: Growth inhibition of human SNB19 cells at 10 uM relative to control; outline: as §1
CAKI-1 = experiment: Growth inhibition of human CAKI-1 cells at 10 uM relative to control
Outline: (§2)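 Each cell line in a 60-line human tumour panel exposed to one 10 μM concentration. Growth inhibition percentage computed as 100 minus the percentage activity relative to control.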

HCT-15 = experiment: Growth inhibition of human HCT15 cells at 10 uM relative to control; outline: as §2
A498 = experiment: Growth inhibition of human A498 cells at 10 uM relative to control; outline: as §2
M14 = experiment: Growth inhibition of human M14 cells at 10 uM relative to control; outline: as §2
EKVX = experiment: Growth inhibition of human EKVX cells at 10 uM relative to control; outline: as §2
NCI-H322M = experiment: Growth inhibition of human NCI-H322M cells at 10 uM relative to control; outline: as §2
NCI-H522 = experiment: Growth inhibition of human NCI-H522 cells at 10 uM relative to control; outline: as §2
SK-OV-3 = experiment: Growth inhibition of human SKOV3 cells at 10 uM relative to control; outline: as §2
U-251 = experiment: Growth inhibition of human U251 cells at 10 uM relative to control; outline: as §1
HOP-62 = experiment: Growth inhibition of human HOP62 cells at 10 uM relative to control; outline: as §2
SF-295 = experiment: Growth inhibition of human SF295 cells at 10 uM relative to control; outline: as §2
OVCAR-5 = experiment: Growth inhibition of human OVCAR5 cells at 10 uM relative to control; outline: as §2
UACC-62 = experiment: Growth inhibition of human UACC62 cells at 10 uM relative to control; outline: as §1
CCRF-CEM = experiment: Growth inhibition of human CCRF-CEM cells at 10 uM relative to control; outline: as §2
SF-268 = experiment: Growth inhibition of human SF268 cells at 10 uM relative to control; outline: as §2
UO-31 = experiment: Growth inhibition of human UO31 cells at 10 uM relative to control; outline: as §1
RPMI-8226 = experiment: Growth inhibition of human RPMI8226 cells at 10 uM relative to control; outline: as §2
T47D = experiment: Growth inhibition of human T47D cells at 10 uM relative to control; outline: as §1
BT-549 = experiment: Growth inhibition of human BT549 cells at 10 uM relative to control; outline: as §2
MDA-MB-435 = experiment: Growth inhibition of human MDA-MB-435 cells at 10 uM relative to control; outline: as §2
SF-539 = experiment: Growth inhibition of human SF539 cells at 10 uM relative to control; outline: as §2
PC-3 = experiment: Growth inhibition of human PC3 cells at 10 uM relative to control; outline: as §2
HCC 2998 = experiment: Growth inhibition of human HCC2998 cells at 10 uM relative to control; outline: as §2
TK-10 = experiment: Growth inhibition of human TK10 cells at 10 uM relative to control; outline: as §1
Malme-3M = experiment: Growth inhibition of human MALME-3M cells at 10 uM relative to control; outline: as §2
KM12 = experiment: Growth inhibition of human KM12 cells at 10 uM relative to control; outline: as §2

Cc1ccccc1-n1c(C)nc2cc(N)ccc2c1=S
inhibition of growth at 10 µM (SNB-75): 15.5% | inhibition of growth at 10 µM (SNB-19): 2% | inhibition of growth at 10 µM (CAKI-1): 5% | inhibition of growth at 10 µM (HCT-15): 2.5% | inhibition of growth at 10 µM (A498): 20% | inhibition of growth at 10 µM (M14): 4% | inhibition of growth at 10 µM (EKVX): 15.2% | inhibition of growth at 10 µM (NCI-H322M): 11.1% | inhibition of growth at 10 µM (NCI-H522): 4% | inhibition of growth at 10 µM (SK-OV-3): 5% | inhibition of growth at 10 µM (U-251): 6% | inhibition of growth at 10 µM (HOP-62): 5.5% | inhibition of growth at 10 µM (SF-295): 16.6% | inhibition of growth at 10 µM (OVCAR-5): 10% | inhibition of growth at 10 µM (UACC-62): 9% | inhibition of growth at 10 µM (CCRF-CEM): 9.5% | inhibition of growth at 10 µM (SF-268): 10.6% | inhibition of growth at 10 µM (UO-31): 22% | inhibition of growth at 10 µM (RPMI-8226): 4% | inhibition of growth at 10 µM (T47D): 11% | inhibition of growth at 10 µM (BT-549): 8% | inhibition of growth at 10 µM (MDA-MB-435): 9.8% | inhibition of growth at 10 µM (SF-539): 2% | inhibition of growth at 10 µM (PC-3): 9.5% | inhibition of growth at 10 µM (HCC 2998): 16.6% | inhibition of growth at 10 µM (TK-10): 10% | inhibition of growth at 10 µM (Malme-3M): 17% | inhibition of growth at 10 µM (KM12): 8.3%
